Assay outcomes from PubChem.
A selection: hits, their analogues and other compounds. The true share with any hit is near 3.5%.
PAFAH2 FP inh = PAFAH2 (human) inhibition; Q99487; recombinant PAFAH2, FP-rhodamine activity probe, fluorescence polarization; inhibition, % at 3.39 µM; 340,000 tested, 0.99% active; AID 492956;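 active = inhibition above the mean over all tested compounds plus 3 SD, cut at about 30% in these data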;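 also: inhibitors block probe labeling of enzyme so polarization drops; 0% = enzyme with DMSO and 100% = wells lacking PAFAH2 protein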
PAFAH1B3 inh = blocks human PAF acetylhydrolase 1B catalytic subunit 3. 340,000 tested, 0.28% active. inhibition, % at 3.39 µM. Q15102. recombinant PAFAH1B3, FP-rhodamine probe, fluorescence polarization;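 active = inhibition above the screen-wide average of all tested compounds plus 3 SD, cut at about 25% in these data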;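 also: 0% = enzyme with DMSO only and 100% = wells lacking PAFAH1B3 protein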
pPAFAH inh = inhibitors of human plasma PAF acetylhydrolase (pPAFAH); Q13093; recombinant pPAFAH, FP-rhodamine probe fluorescence polarization; inhibition, % at 3.39 µM; 330,000 tested, 1.5% active; AID 463082;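 active = inhibition above the mean inhibition across the screen plus 3 SD, cut at about 25% in these data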;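 also: inhibitors block binding of the rhodamine activity-based probe so polarization drops; 0% = enzyme with DMSO and 100% = wells lacking pPAFAH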
Target sequence (Q13093 whole entry, looked up): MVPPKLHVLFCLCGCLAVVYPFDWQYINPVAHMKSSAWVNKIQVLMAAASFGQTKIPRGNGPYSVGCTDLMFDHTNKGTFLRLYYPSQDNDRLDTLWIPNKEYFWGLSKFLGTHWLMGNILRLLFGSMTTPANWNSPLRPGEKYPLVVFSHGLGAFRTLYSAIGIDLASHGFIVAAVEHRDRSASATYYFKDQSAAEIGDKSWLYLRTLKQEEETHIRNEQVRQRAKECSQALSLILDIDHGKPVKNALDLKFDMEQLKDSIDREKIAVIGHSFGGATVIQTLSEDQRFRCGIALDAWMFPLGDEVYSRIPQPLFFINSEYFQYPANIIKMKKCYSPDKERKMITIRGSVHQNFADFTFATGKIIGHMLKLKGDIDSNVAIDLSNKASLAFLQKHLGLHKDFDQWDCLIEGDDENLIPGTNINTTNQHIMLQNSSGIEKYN
PREPL inhibitor = inhibits the human prolyl oligopeptidase-like enzyme; inhibition, % at 5.96 µM; 320,000 tested, 0.68% active; AID 2751; recombinant PREPL, fluorescence polarization activity-based probe; Q4J6C6; in the data active = inhibition above about 43%;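 also: 0% = enzyme with DMSO and 100% = wells lacking enzyme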
Apaf-1 inh = human Apaf-1 inhibition | AID 489030 | inhibition, % at 20 µM | reconstituted apoptosome caspase-3 activity, DEVD-Rh110 fluorescence | O14727 | 330,000 tested, 0.71% active; active = inhibition of at least 40% at 20 µM;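 also: plate controls were DMSO wells for no effect and DEVD-CHO caspase inhibitor wells for full effect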
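detection = Rh110 fluorescence intensity | test system = biochemical Apaf-1 apoptosome reconstitution | also added = cytochrome c and DEVD-Rh110 substrate | schedule = 30 min plus 50 min, RT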
PAFAH1B2 FP inh = blocks human PAF acetylhydrolase 1b catalytic subunit 2; P68402; recombinant PAFAH1B2, FP-rhodamine activity probe, fluorescence polarization; inhibition, % at 3.39 µM; 340,000 tested, 1.2% active;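 active = inhibition above the mean of all tested compounds plus 3 SD, cut at about 24% in these data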;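 also: 0% = enzyme with DMSO and 100% = wells lacking PAFAH1B2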
* hit, by the source's call; nt = no result given.

SMILES	PAFAH2 FP inh	PAFAH1B3 inh	pPAFAH inh	PREPL inhibitor	Apaf-1 inh	PAFAH1B2 FP inh
Cc1ccc(-n2nnnc2SCCNS(=O)(=O)c2ccccc2)cc1C	6	6	29*	-4	27	-3
Cc1ccc(-c2noc(CSc3nnc(Cc4ccccc4)n3-c3ccc(Cl)cc3)n2)cc1	-2	-4	25*	22	26	20
COc1ccc(-c2c(=O)n(OC)c3ccccc3[n+]2[O-])cc1OC	5	-3	-3	8	15	2
O=C(c1cc(-c2ccccc2)on1)N1CCCc2ccccc21	1	-1	3	-4	0	3
CCN(CC)C(=O)COC(=O)c1ccc(C)c(NC(=O)c2ccco2)c1	3	6	4	-11	-5	10
CCCSc1nsc(NC(=O)CCC)n1	-5	-1	31*	16	8	9
O=C(CCn1c(=O)[nH]c2ccccc2c1=O)N1CCN(c2cccc(C(F)(F)F)c2)CC1	-25	1	-2	0	13	31*
COc1cc2[nH]c(=O)n(CCCCCC(=O)N3CCN(c4ccccc4)CC3)c(=O)c2cc1OC	2	3	27*	0	14	3
CC(=O)Nc1ccc(C(=O)OCc2ccc(Br)cc2)cc1	34*	1	0	-23	-1	26*
C=CCN(c1ccccc1)S(=O)(=O)c1cccc(C(=O)Nc2nnc(SCC)s2)c1	4	0	34*	-7	11	11
COc1ccc(-c2cc(C3CC3)nc3sc(C#N)c(N)c23)cc1	-5	4	31*	15	13	0
O=C(NC1CCCCC1)C1CCCN1S(=O)(=O)c1cccc2nsnc12 (centres undefined)	4	-1	1	7	-8	-1
CCOC(=O)C1Nc2ccc(C)cc2C2C=CCC12 (centres undefined)	8	4	22	6	4	-1
O=C(CSCC(=O)Nc1ccccc1)N/N=C/c1c(O)ccc2ccccc12	8	16	11	23	8	5
COc1ccc(N2C(=O)NC(NS(=O)(=O)c3ccc(NC(C)=O)cc3)(C(F)(F)F)C2=O)cc1 (centres undefined)	1	12	2	-2	7	2
Cc1cc(C)n2nc(SCC(=O)N/N=C/c3ccccc3F)nc2n1	0	1	1	50*	0	-1
CC(CCc1ccccc1)NC(=O)COC(=O)c1ccccc1Br (centres undefined)	27	9	2	-43	13	10
CCOc1ccc(/C=C2\CCCc3c2nc2ccccc2c3C(=O)O)cc1OC	19	28*	16	19	4	6
COc1cc(S(=O)(=O)NCCCn2ccnc2)ccc1F	-4	24	3	4	-7	2
Clc1ccc(N2CCN(/N=C/c3cccnc3)CC2)cc1	2	0	6	21	2	28*
COc1ccccc1CC(=O)Nc1ccc(S(=O)(=O)N2CCOCC2)cc1	14	4	-3	6	-6	1
COc1ccccc1NS(=O)(=O)c1cc(C(=O)N2CCN(C/C=C/c3ccccc3)CC2)ccc1C	3	2	5	41	34	5
CC(C)(C)C(=O)[C@@H]1[C@@H]2C(=O)N(c3ccc4c(c3)OCCO4)C(=O)[C@@H]2C2c3ccccc3C=CN21 (some centres undefined)	8	4	15	-1	62*	1
O=C(NN1C(=O)c2cc(Br)ccc2NC1c1cc(Br)cc(Br)c1O)c1ccncc1 (centres undefined)	23	13	30*	19	1	-2
CCCn1c(SCC(=O)N2CCN(C(=O)c3ccco3)CC2)nc2ccccc2c1=O	nt	nt	-5	-12	0	nt
SMILES	PAFAH2 FP inh	PAFAH1B3 inh	pPAFAH inh	PREPL inhibitor	Apaf-1 inh	PAFAH1B2 FP inh
Cc1ccc(N=Cc2cc3c(cc2[N+](=O)[O-])OCO3)cc1[N+](=O)[O-]	nt	nt	31*	12	40	nt
COc1ccc2[nH]c3c(=O)n(/N=C/c4ccc(OC)c(CN5CCCC5)c4)c(C)nc3c2c1	0	1	3	27	43*	4
CCOC(=O)c1c(NC(=O)/C=C/C(=O)O)sc(C)c1-c1ccc(C(C)(C)C)cc1	-2	-16	33*	0	31	-4
O=[N+]([O-])c1cc([N+](=O)[O-])c2cc3ccccc3nc2c1	8	18	17	16	25	9
Cc1ccc(C(=O)Oc2cc(C)[nH]c(=O)c2[N+](=O)[O-])cc1	3	6	29*	-1	7	1
CC1(C)CC2CC(C)(CN2S(=O)(=O)c2cccc(C(=O)OCC(N)=O)c2)C1 (centres undefined)	3	2	2	8	7	28*
